Test results as given in PMC10238757 (Pharmacology Research & Perspectives, 2023).

Key:
[1] = Relative bioavailability and food effect; assay type: in vivo, human; conditions: 100 mg; for Tmax: human, plasma, oral, Median t max
Method in brief: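 Open-label, single-dose, 3-period cross-over; 17 healthy participants; washout ≥24 days. Each received 100 mg oral as PiB fed, tablet fed or tablet fasted. Overnight fast ≥9.5 h before and ≥4 h after dosing; fed arms got a moderate-fat meal 25 min pre-dose. Non-compartmental PK. Log_e PK parameters fitted by mixed-effect models (fed/fasted, tablet/PiB fixed; participant random). Back-transformed 90% CIs for AUC_0‐24, AUC_0‐∞, Cmax.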

Multiple ascending dose = assay type: in vivo, human; conditions: for half-life / AUC(0-t) / Cmax / concentration at 24 h / Tmax / concentration at 168 h: human, plasma, oral; for Cmax: C max; for Cmax / concentration at 24 h / concentration at 168 h: ng/mL GM (%CVb); for concentration at 24 h / concentration at 168 h: C trough; for Tmax: t max, h median (range)
Method in brief: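 Healthy participants, double-blind and placebo-controlled, cohorts of 10 randomized 7:3. Oral doses after a moderate-fat meal: 25–100 mg QD for 14 days (18 days at top dose), or 500 mg QW ×3. Trough taken pre-dose at end of interval (24 h QD, 168 h QW). Plasma followed to 360 h; LLOQ 10 ng/mL. Non-compartmental PK; accumulation ratios Day 14, 15 or 18 vs Day 1; geometric means with CVb.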

healthy participants = assay: Safety pooled across study parts; assay type: in vivo, human
Method in brief: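 AEs in healthy participants given oral test compound or placebo, recorded with grade and relation to treatment. Laboratory analyses, clinical parameters and suicidality were also monitored. Observation ran 360 h after dosing. Summaries were descriptive, with no formal statistics; parts 1–2 blinded and placebo-controlled, part 3 open-label.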

HIV-1 = conditions: cited from earlier work
Single ascending dose = assay type: in vivo, human
Method in brief: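 Healthy participants, double-blind cross-over between 2 cohorts of 9, randomized 6:3 drug:placebo each period. Single oral doses of 10–800 mg right after a moderate-fat breakfast (600 calories, 30% fat). Plasma sampled to 360 h (protocol first set 96 h); LLOQ 10 ng/mL. Non-compartmental analysis; dose proportionality by power model.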

rats = assay: Dose ranging and good laboratory practice toxicology studies in rats; assay type: in vivo

C=C(C)[C@@H]1CC[C@]2(NCCN3CCS(=O)(=O)CC3)CC[C@]3(C)[C@H](CC[C@@H]4[C@@]5(C)CC=C(C6=CC[C@@](COc7ncccc7C#N)(C(=O)O)CC6)C(C)(C)[C@@H]5CC[C@]43C)[C@@H]12 [GSK'937]
increase in C max, tablet versus PiB ([1]; fed): approximately 37% | increase in bioavailability by AUC0-24, tablet versus PiB ([1]; fed): 38% | increase in bioavailability by AUC0-∞, tablet versus PiB ([1]; fed): 35% | Tmax ([1]; 100 mg PiB fed): 9 h | Tmax ([1]; 100 mg tablet fasted): 6 h | Tmax ([1]; both tablet and PiB formulations under fed conditions): 8 to 9 h | exposure in fed versus fasted states ([1]; tablet): > 2 fold | Accumulation ratio of C trough GM (%CVb) (Multiple ascending dose; 25 mg QD, Day 14/Day 1): 6.58 (31.4) | Accumulation ratio of C trough GM (%CVb) (Multiple ascending dose; 50 mg QD, Day 14/Day 1): 5.25 (35.7) | Accumulation ratio of C trough GM (%CVb) (Multiple ascending dose; 100 mg QD, Day 18/Day 1): 9.39 (72.5) | accumulation in exposure following repeat dosing (Multiple ascending dose; 500 mg QW (weekly)): ~ 1.7 fold | Accumulation ratio of AUC0-t GM (%CVb) (Multiple ascending dose; 500 mg QW, Day 15/Day 1): 1.76 (27.0) | Accumulation ratio of C max GM (%CVb) (Multiple ascending dose; 500 mg QW, Day 15/Day 1): 1.68 (26.9) | Accumulation ratio of C trough GM (%CVb) (Multiple ascending dose; 500 mg QW, Day 15/Day 1): 1.82 (33.8) | time after final dose at which still detectable (Multiple ascending dose; all part 2 participants): 360 h | half-life (Multiple ascending dose): 72.2 to 85.8 h | AUC(0-t) (Multiple ascending dose; 25 mg): 1890 ng·h/mL | half-life (Multiple ascending dose; 25 mg): 85.8 h | Cmax (Multiple ascending dose; 25 mg, 25 mg QD, Day 1): 132 ng/mL | Cmax (Multiple ascending dose; 25 mg, 25 mg QD, Day 14): 766 ng/mL | concentration at 24 h (Multiple ascending dose; 25 mg, 25 mg QD, Day 1, 24 h): 89.3 ng/mL | concentration at 24 h (Multiple ascending dose; 25 mg, 25 mg QD, Day 14, 24 h): 588 ng/mL | Tmax (Multiple ascending dose; 25 mg, 25 mg QD, Day 1): 9 h | Tmax (Multiple ascending dose; 25 mg, 25 mg QD, Day 14): 6.95 h | AUC(0-t) (Multiple ascending dose; 50 mg): 3560 ng·h/mL | half-life (Multiple ascending dose; 50 mg): 72.2 h | Cmax (Multiple ascending dose; 50 mg, 50 mg QD, Day 1): 232 ng/mL | Cmax (Multiple ascending dose; 50 mg, 50 mg QD, Day 14): 1150 ng/mL | concentration at 24 h (Multiple ascending dose; 50 mg, 50 mg QD, Day 1, 24 h): 189 ng/mL | concentration at 24 h (Multiple ascending dose; 50 mg, 50 mg QD, Day 14, 24 h): 990 ng/mL | Tmax (Multiple ascending dose; 50 mg, 50 mg QD, Day 1): 8 h | Tmax (Multiple ascending dose; 50 mg, 50 mg QD, Day 14): 7.03 h | AUC(0-t) (Multiple ascending dose; 100 mg): 5890 ng·h/mL | half-life (Multiple ascending dose; 100 mg): 78.5 h | Cmax (Multiple ascending dose; 100 mg, 100 mg QD, Day 1): 375 ng/mL | Cmax (Multiple ascending dose; 100 mg, 100 mg QD, Day 14): 2680 ng/mL | Cmax (Multiple ascending dose; 100 mg, 100 mg QD, Day 18): 2750 ng/mL | concentration at 24 h (Multiple ascending dose; 100 mg, 100 mg QD, Day 1, 24 h): 272 ng/mL | concentration at 24 h (Multiple ascending dose; 100 mg, 100 mg QD, Day 14, 24 h): 2420 ng/mL | concentration at 24 h (Multiple ascending dose; 100 mg, 100 mg QD, Day 18, 24 h): 2460 ng/mL | Tmax (Multiple ascending dose; 100 mg, 100 mg QD, Day 1): 9 h | Tmax (Multiple ascending dose; 100 mg, 100 mg QD, Day 14): 7.49 h | Tmax (Multiple ascending dose; 100 mg, 100 mg QD, Day 18): 9.01 h | half-life (Multiple ascending dose; 500 mg): 74.5 h | Cmax (Multiple ascending dose; 500 mg, 500 mg QW, Day 1): 1110 ng/mL | Cmax (Multiple ascending dose; 500 mg, 500 mg QW, Day 8): 2320 ng/mL | Cmax (Multiple ascending dose; 500 mg, 500 mg QW, Day 15): 1860 ng/mL | concentration at 168 h (Multiple ascending dose; 500 mg, 500 mg QW, Day 1, 168 h): 251 ng/mL | concentration at 168 h (Multiple ascending dose; 500 mg, 500 mg QW, Day 8, 168 h): 498 ng/mL | concentration at 168 h (Multiple ascending dose; 500 mg, 500 mg QW, Day 15, 168 h): 455 ng/mL | Tmax (Multiple ascending dose; 500 mg, 500 mg QW, Day 1): 9.88 h | Tmax (Multiple ascending dose; 500 mg, 500 mg QW, Day 8): 10 h | Tmax (Multiple ascending dose; 500 mg, 500 mg QW, Day 15): 10 h | severity of all AEs in participants receiving GSK'937 (healthy participants; all study parts): grade 1 or 2 | dry skin among AEs attributable to GSK'937 (healthy participants; parts 1 and 2, 1/17): 6% | headache among AEs attributable to GSK'937 (healthy participants; parts 1 and 2, 2/17): 12% | Gastrointestinal disorders among GSK'937 recipients (healthy participants; parts 1 and 2, 13/64): 20% | GI disorders among AEs attributable to GSK'937 (healthy participants; parts 1 and 2, 14/17): 82% | potency in vitro (HIV-1): low nanomolar | t max, h median (range) (Single ascending dose; SAD 800 mg): 18.08 (12.1–24.1) h | time up to which concentrations were quantifiable (Single ascending dose; after the 10-mg dose): up to 96 h | time up to which concentrations were quantifiable (Single ascending dose; after the 30-mg dose, 5 of 6 participants): ≤ 264 h | time up to which concentrations were quantifiable (Single ascending dose; all other doses except 1 individual in the 80-mg cohort): ≤ 360 h | AUC(0-t) (Single ascending dose; human, plasma, oral, 10 mg): 2490 ng·h/mL | Cmax (Single ascending dose; human, plasma, oral, 10 mg): 39.2 ng/mL | Tmax (Single ascending dose; human, plasma, oral, 10 mg, t max, h median (range), SAD 10 mg): 6.98 h | Cmax (Single ascending dose; human, plasma, oral, 30 mg): 127 ng/mL | half-life (Single ascending dose; human, plasma, oral, 30 mg, t 1/2 GM (%CVb), SAD 30 mg): 75.9 h | Tmax (Single ascending dose; human, plasma, oral, 30 mg, t max, h median (range), SAD 30 mg): 8 h | Cmax (Single ascending dose; human, plasma, oral, 80 mg): 310 ng/mL | half-life (Single ascending dose; human, plasma, oral, 80 mg, t 1/2 GM (%CVb), SAD 80 mg): 79.1 h | Tmax (Single ascending dose; human, plasma, oral, 80 mg, t max, h median (range), SAD 80 mg): 7.98 h | Cmax (Single ascending dose; human, plasma, oral, 160 mg): 529 ng/mL | half-life (Single ascending dose; human, plasma, oral, 160 mg, t 1/2 GM (%CVb), SAD 160 mg): 91.8 h | Tmax (Single ascending dose; human, plasma, oral, 160 mg, t max, h median (range), SAD 160 mg): 7.95 h | Cmax (Single ascending dose; human, plasma, oral, 320 mg): 1010 ng/mL | half-life (Single ascending dose; human, plasma, oral, 320 mg, t 1/2 GM (%CVb), SAD 320 mg): 96.8 h | Tmax (Single ascending dose; human, plasma, oral, 320 mg, t max, h median (range), SAD 320 mg): 6.99 h | Cmax (Single ascending dose; human, plasma, oral, 640 mg): 1460 ng/mL | half-life (Single ascending dose; human, plasma, oral, 640 mg, t 1/2 GM (%CVb), SAD 640 mg): 82.6 h | Tmax (Single ascending dose; human, plasma, oral, 640 mg, t max, h median (range), SAD 640 mg): 7 h | Cmax (Single ascending dose; human, plasma, oral, 800 mg): 2860 ng/mL | half-life (Single ascending dose; human, plasma, oral, 800 mg, t 1/2 GM (%CVb), SAD 800 mg): 67.4 h | Tmax (Single ascending dose; human, plasma, oral, 800 mg, t max, h median (range), SAD 800 mg): 18 h | Tmax (Single ascending dose; human, plasma, oral, Median t max, all single doses except the 800-mg dose): 7 to 8 h | half-life (Single ascending dose; human, plasma, oral, t 1/2, range across doses, part 1 single doses): 67 to 97 h | half-life (Single ascending dose; human, plasma, oral, terminal phase half-life, all doses following single and repeat dosing): ~72 h | no observed adverse effect level (rats): 10 mg/kg/day
